Key:
Mus musculus [1] = experiment: Analgesic activity in po dosed mouse by anti-writhing test; assay type: functional
Outline: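 Mouse antiwrithing test after oral dosing, five mice per dose. ED50 (half-maximal effect dose) with 95% confidence limits by computerized modification of Litchfield–Wilcoxon.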

Rattus norvegicus = experiment: Toxicity in ip dosed Wistar rat assessed as tachycardia; assay type: organism-based; settings: in vivo
Outline: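 Conscious rats on a warming plate, with rectal temperature kept below 39 °C. Heart rate taken from tail pulse sound (piezo contact microphone, tachograph). Agents given ip in absolute ethanol or distilled water according to solubility. Maximum heart-rate increase plotted against log dose. ED50 with 95% confidence limits by computerized Litchfield–Wilcoxon. Five, six or twelve rats per dose depending on compound.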

Mus musculus [2] = experiment: Analgesic activity in po dosed mouse by hot plate test; assay type: functional
Outline: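 Mouse hot-plate antinociception after oral dosing, ten mice per dose. ED50 with 95% confidence limits by computerized Litchfield–Wilcoxon method.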

Structure (SMILES)	ED50 (Mus musculus [1])	Activity (Rattus norvegicus)	ED50 (Rattus norvegicus)	ED50 (Mus musculus [2])
C#CCN1CCC2=C(C1)c1c(O)cc(C(C)C(C)CCCCC)cc1OC2(C)C (stereo unspecified)	4.3 mg/kg	Dose-dependent effect	0.061 mg/kg	7.7 mg/kg
CCCCCC(C)C(C)c1cc(O)c2c(c1)OC(C)(C)C1=C2CC(C)CC1 (mixture of isomers)	3 mg/kg	Dose-dependent effect	0.31 mg/kg	9.3 mg/kg
Br.CCCCCC(C)C(C)c1cc(OC(=O)CCCN2CCOCC2)c2c(c1)OC(C)(C)C1=C2CC(C)CC1 (stereo unspecified)	2.3 mg/kg	Dose-dependent effect	2.13 mg/kg	0.5 mg/kg
C#CCN1CCC2=C(C1)c1c(OC(=O)C(C)CCN3CCCCC3C)cc(C(C)C(C)CCCCC)cc1OC2(C)C.Cl (stereo unspecified)	7.3 mg/kg	Dose-dependent effect	0.53 mg/kg	3.8 mg/kg
CCCCCC(C)C(C)c1cc(OC(=O)CCCN2CCCCC2)c2c(c1)OC(C)(C)C1=C2CC(C)CC1.Cl (stereo unspecified)	25.9 mg/kg	Dose-dependent effect	1.92 mg/kg	15 mg/kg
Br.CCCCCc1cc(OC(=O)CCCN2CCOCC2)c2c(c1)OC(C)(C)[C@@H]1CCC(C)=C[C@@H]21	> 40 mg/kg	Dose-dependent effect	0.092 mg/kg	168 mg/kg
C#CCN1CCC2=C(C1)c1c(OC(=O)CCCN3CCCCC3)cc(C(C)C(C)CCCCC)cc1OC2(C)C.Cl (stereo unspecified) [NABITAN HYDROCHLORIDE]	12 mg/kg	Dose-dependent effect	0.11 mg/kg	5.3 mg/kg
CCCCCc1cc(O)c2c(c1)OC(C)(C)[C@@H]1CCC(C)=C[C@@H]21 [DRONABINOL]	43 mg/kg	Dose-dependent effect	0.062 mg/kg	> 100 mg/kg
C#CCN1CCC2=C(C1)c1c(OC(=O)C(C)CCN3CCCCC3)cc(C(C)C(C)CCCCC)cc1OC2(C)C.Cl (stereo unspecified)	12.2 mg/kg	Dose-dependent effect	0.4 mg/kg	4.6 mg/kg

From ChEMBL document CHEMBL3243963, “Drugs derived from cannabinoids. 7. Tachycardia and analgesia structure-activity relationships in delta9-tetrahydrocannabinol and some synthetic analogues” (J Med Chem, 1978)
